In one assay the target is T1, Dihydrofolate reductase (Bos taurus, UniProt P00376).
T1 sequence (P00376 whole entry): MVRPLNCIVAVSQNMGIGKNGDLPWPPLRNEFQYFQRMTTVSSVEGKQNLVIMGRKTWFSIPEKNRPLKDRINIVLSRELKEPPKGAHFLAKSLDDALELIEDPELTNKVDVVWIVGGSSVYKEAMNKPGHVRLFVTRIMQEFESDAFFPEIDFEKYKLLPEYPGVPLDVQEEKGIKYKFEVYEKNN
Nature of the assay: Inhibitory activity against bovine liver Dihydrofolate reductase at pH 7.2. The essentials:
(§1)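 DHFR from chicken liver and from bovine liver, each assayed at pH 7.2 by the group's earlier-reported inhibition procedure. Potency is expressed as an apparent inhibition constant, reported as log(1/Ki app).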
Usually Ki stands for a measure of affinity in units of concentration, obtained from inhibition or displacement. Turning to `NC(=O)COc1cccc(Cc2cnc(N)nc2N)c1`, the affinity corresponds to a Ki of 5.37 µM.
Still for that read-out and setting: the figure for `Nc1ncc(Cc2cc(O)cc(O)c2)c(N)n1` is 407 µM.
Molecule `CCCCCCCOc1ccc(Cc2cnc(N)nc2N)cc1` [5-(4-Heptyloxy-benzyl)-pyrimidine-2,4-diamine] registered a Ki of 3.55 µM.
Still for that read-out and setting: the figure for `COCCOc1cccc(Cc2cnc(N)nc2N)c1` is 2.63 µM; for `COCCOc1ccc(Cc2cnc(N)nc2N)cc1` it is 4.9 µM.
As for `COCCOc1ccc(Cc2cnc(N)nc2N)cc1OCCOC`, the affinity, expressed as Ki, was 6.76 µM.
On the same count and under the same terms, the figure for `CCCCCCOc1ccc(Cc2cnc(N)nc2N)cc1` is 2.82 µM.

The next assay concerns the target T2, Dihydrofolate reductase (Gallus gallus, UniProt P00378).
T2 sequence (P00378 whole entry): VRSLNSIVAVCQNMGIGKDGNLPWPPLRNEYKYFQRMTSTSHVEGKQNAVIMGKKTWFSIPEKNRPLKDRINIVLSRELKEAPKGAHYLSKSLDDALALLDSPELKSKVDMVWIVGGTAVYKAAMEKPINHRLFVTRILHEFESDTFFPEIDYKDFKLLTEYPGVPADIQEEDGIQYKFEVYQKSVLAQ
Put plainly: Inhibitory activity against chicken dihydrofolate reductase at pH 7.2.
Take `Nc1ncc(Cc2ccc(OC(F)(F)F)cc2)c(N)n1`: the Ki turned out to be 55 µM.
Still for that read-out and setting: as for `Nc1ncc(Cc2cccc(Cl)c2)c(N)n1`, the figure is 9.77 µM.
On the same count and under the same terms, as for `Nc1ncc(Cc2cccc(I)c2)c(N)n1`, the figure is 16.2 µM.
The same measure, in the same setting: as for `Nc1ncc(Cc2ccc(F)cc2)c(N)n1`, the figure is 16.2 µM.
As for `COc1ccc(Cc2cnc(N)nc2N)cc1OC` [Diaveridine], the affinity corresponds to a Ki of 34.7 µM.
For the molecule `CCCCOCc1cccc(Cc2cnc(N)nc2N)c1`, affinity was put at a Ki of 6.76 µM.
In turn, `Cc1cccc(Cc2cnc(N)nc2N)c1` yielded a Ki of 19.1 µM.
In turn, `Nc1ncc(Cc2ccc([N+](=O)[O-])cc2)c(N)n1` yielded a Ki of 42.7 µM.
On the same count and under the same terms, as for `Nc1ncc(Cc2cccc(F)c2)c(N)n1`, the figure is 20 µM; as for `COc1ccc(Cc2cnc(N)nc2N)cc1C(F)(F)F`, 10.2 µM; as for `Nc1ncc(Cc2ccccc2)c(N)n1`, 19.5 µM.
On the same count and under the same terms, as for `CN(C)c1ccc(Cc2cnc(N)nc2N)cc1`, the figure is 97.7 µM; as for `COCCOc1c(OC)cc(Cc2cnc(N)nc2N)cc1OC` [5-[3,5-Dimethoxy-4-(2-methoxy-ethoxy)-benzyl]-pyrimidine-2,4-diamine], 229 µM.
Still for that read-out and setting: the figure for `CC(=O)Nc1ccc(Cc2cnc(N)nc2N)cc1` is 55 µM.

The target of a further assay is T1, Dihydrofolate reductase. Put plainly: Inhibitory activity against bovine liver dihydrofolate reductase at pH 7.2.
Regarding `Nc1ncc(Cc2cccc(C(F)(F)F)c2)c(N)n1`, the Ki stood at 1.66 µM.
On the same count and under the same terms, the figure for `Nc1ncc(Cc2ccc(Br)cc2)c(N)n1` is 3.8 µM.
Still for that read-out and setting: the figure for `CC(=O)Nc1ccc(Cc2cnc(N)nc2N)cc1[N+](=O)[O-]` is 2.82 µM; for `Nc1ncc(Cc2cccc(Cl)c2)c(N)n1` it is 1.59 µM; for `Nc1ncc(Cc2cccc(Br)c2)c(N)n1` it is 1.55 µM.
`Nc1ccc(Cc2cnc(N)nc2N)cc1` gave a Ki of 11 µM.
Still for that read-out and setting: the figure for `Nc1ncc(Cc2ccc(F)cc2)c(N)n1` is 3.09 µM.
Same read-out and setting: as for `COc1ccc(Cc2cnc(N)nc2N)cc1OC` [Diaveridine], the figure is 2.19 µM; as for `Nc1ncc(Cc2ccc([N+](=O)[O-])cc2)c(N)n1`, 3.72 µM; as for `Cc1ccc(Cc2cnc(N)nc2N)cc1`, 5.37 µM.
On the same count and under the same terms, as for `Nc1ncc(Cc2ccc(Cl)cc2)c(N)n1`, the figure is 2.51 µM; as for `COc1ccc(Cc2cnc(N)nc2N)cc1` [5-(4-Methoxy-benzyl)-pyrimidine-2,4-diamine], 4.47 µM; as for `CN(C)c1ccc(Cc2cnc(N)nc2N)cc1`, 6.17 µM.
In turn, `Nc1ncc(Cc2ccc(O)c(O)c2)c(N)n1` displayed a Ki of 25.7 µM.

Another assay has as its target T2, Dihydrofolate reductase. Put plainly: Inhibitory activity against chicken Dihydrofolate reductase at pH 7.2. The gist of the method:
as §1
In turn, `COCCOc1cccc(Cc2cnc(N)nc2N)c1` yielded a Ki of 14.8 µM.

These data come from BindingDB's records for doi:10.1021/jm00346a020 (1982).
